Laboratory results taken from ChEMBL document CHEMBL3596186, “Synthesis and biological evaluation of diarylthiazole derivatives as antimitotic and antivascular agents with potent antitumor activity” (Bioorg Med Chem, 2015).
Activity calls are given as the source filed them. The rule behind the calls is not given here.

Experiments:
HepG2 [1] = assay: Induction of apoptosis in human HepG2 cells assessed as necrotic cells at 1 uM after 48 hrs by annexin V/propidium iodide staining-based flow cytometry (reference value: 1.59%); assay type: functional
Mus musculus = assay: Toxicity in Balb/c athymic nude mouse xenografted with human SKOV3 cells assessed as loss in body weight at 20 to 50 mg/kg, ip administered daily; assay type: organism-based, SK-OV-3; details: in vivo
Method in brief: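 Female Balb/C athymic nude mice, 5-6 weeks old, carrying s.c. right-flank SK-OV-3 xenografts started from cells in HBSS. At about 100 mm3, groups of 6 received vehicle, 5-FU 10 mg/kg, or test agent i.p. daily. Body weight was measured every two days.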

HCT-116 [2] = assay: Cell cycle arrest in human HCT116 cells assessed as accumulation at G1 phase at 0.2 uM after 24 hrs by flow cytometry (reference value: 53.98%); assay type: functional
HUVEC [3] = assay: Antimigratory activity against HUVEC at 500 nM after 24 hrs by phase contrast microscopy; assay type: functional, cell-based; details: Homo sapiens
Method in brief: (§1)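 HUVEC monolayers grown overnight in 6-well plates, scratched with pipet tips, washed twice with PBS, then given fresh EBM2 with vehicle or compound. Imaged by phase contrast at 0 and 24 h (100×). Migrated cells counted manually in 3 separate fields; mean ± SD from three fields.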

SK-OV-3 = assay: Antitumor activity against human SKOV3 cells xenografted in Balb/c athymic nude mouse assessed as tumor growth inhibition at 50 mg/kg, ip administered daily after 42 days; assay type: functional; details: SK-OV-3, ip, 1008 h, read-out: TGI
HepG2 [4] = assay: Induction of apoptosis in human HepG2 cells assessed as late apoptotic cells at 0.2 uM after 24 hrs by annexin V/propidium iodide staining-based flow cytometry (reference value: 3.74%); assay type: functional
HepG2 [5] = assay: Induction of apoptosis in human HepG2 cells assessed as necrotic cells at 0.5 uM after 48 hrs by annexin V/propidium iodide staining-based flow cytometry (reference value: 1.59%); assay type: functional
HCT-116 [6] = assay: Antitumor activity against human HCT116 cells xenografted in Balb/c athymic nude mouse assessed as tumor growth inhibition at 50 mg/kg, ip administered daily after 42 days; assay type: functional; details: HCT-116, ip, 1008 h, read-out: TGI
Method in brief: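 Female Balb/C athymic nude mice, 5-6 weeks old, implanted s.c. in the right flank with HCT116 cells in 100 µL HBSS. Tumor volume (π/6 × L × W²) and body weight measured every 2 days. Inhibition = (1 − treated/control tumor weight) × 100%.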

HepG2 [7] = assay: Induction of apoptosis in human HepG2 cells assessed as viable cells at 0.2 uM after 24 hrs by annexin V/propidium iodide staining-based flow cytometry (reference value: 89.8%); assay type: functional; details: HepG2, 24 h, read-out: Activity
HCT-116 [8] = assay: Induction of apoptosis in human HCT116 cells assessed as late apoptotic cells at 1 uM after 24 hrs by annexin V/propidium iodide staining-based flow cytometry (reference value: 1.71%); assay type: functional
HCT-116 [9] = assay: Cell cycle arrest in human HCT116 cells assessed as accumulation at G2/M phase at 1 uM after 24 hrs by flow cytometry (reference value: 20.36%); assay type: functional
HCT-116 [10] = assay: Induction of apoptosis in human HCT116 cells assessed as necrotic cells at 1 uM after 24 hrs by annexin V/propidium iodide staining-based flow cytometry (reference value: 3.49%); assay type: functional
HCT-116 [11] = assay: Cell cycle arrest in human HCT116 cells assessed as accumulation at G1 phase at 0.5 uM after 24 hrs by flow cytometry (reference value: 53.98%); assay type: functional
[12] = Antiproliferative activity against human A2780S cells after 48 hrs by MTT assay; assay type: functional, cell-based; details: A2780, 48 h
Method in brief: (§2)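 HCT116, HepG2, SMMC-7721, SK-OV-3 and A2780s grown in DMEM; A549 and MCF-7 in RPMI-1640; all with 10% FBS and penicillin/streptomycin at 37 °C, 5% CO2. Log-phase cells at 40,000-50,000 cells/mL treated with graded concentrations for 48 h. MTT 3 h, DMSO solubilization, A570. IC50 from percent growth versus untreated control; mean ± SEM of ≥3 independent dose-response experiments.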

HepG2 [13] = assay: Cell cycle arrest in human HepG2 cells assessed as accumulation at G1 phase at 0.2 uM after 24 hrs by flow cytometry (reference value: 62.74%); assay type: functional
HCT-116 [14] = assay: Antiproliferative activity against human HCT116 cells after 48 hrs by MTT assay; assay type: functional, cell-based; details: HCT-116, 48 h; method in brief: as §2
HCT-116 [15] = assay: Cell cycle arrest in human HCT116 cells assessed as accumulation at S phase at 0.2 uM after 24 hrs by flow cytometry (reference value: 25.66%); assay type: functional
HepG2 [16] = assay: Cell cycle arrest in human HepG2 cells assessed as accumulation at S phase at 1 uM after 24 hrs by flow cytometry (reference value: 23.97%); assay type: functional
HCT-116 [17] = assay: Cell cycle arrest in human HCT116 cells assessed as accumulation at S phase at 1 uM after 24 hrs by flow cytometry (reference value: 25.66%); assay type: functional
HCT-116 [18] = assay: Induction of apoptosis in human HCT116 cells assessed as viable cells at 0.5 uM after 24 hrs by annexin V/propidium iodide staining-based flow cytometry (reference value: 92%); assay type: functional; details: HCT-116, 24 h, read-out: Activity
[19] = Antiproliferative activity against human […] cells after 48 hrs by MTT assay; assay type: functional, cell-based; method in brief: as §2
HCT-116 [20] = assay: Induction of apoptosis in human HCT116 cells assessed as necrotic cells at 1 uM after 48 hrs by annexin V/propidium iodide staining-based flow cytometry (reference value: 3.49%); assay type: functional
NCI-H1975 = assay: Resistance ratio, ratio of IC50 for human gefitinib-resistant NCI-H1975 cells to IC50 for human HCC827 cells; assay type: functional
HepG2 [21] = assay: Induction of apoptosis in human HepG2 cells assessed as viable cells at 1 uM after 24 hrs by annexin V/propidium iodide staining-based flow cytometry (reference value: 89.8%); assay type: functional; details: HepG2, 24 h, read-out: Activity
HepG2 [22] = assay: Induction of apoptosis in human HepG2 cells assessed as early apoptotic cells at 1 uM after 24 hrs by annexin V/propidium iodide staining-based flow cytometry (reference value: 0.87%); assay type: functional
HUVEC [23] = assay: Antimigratory activity against HUVEC after 24 hrs by phase contrast microscopy; assay type: functional, cell-based; details: Homo sapiens; method in brief: as §1
HCT-116 [24] = assay: Induction of apoptosis in human HCT116 cells assessed as early apoptotic cells at 0.2 uM after 48 hrs by annexin V/propidium iodide staining-based flow cytometry (reference value: 2.83%); assay type: functional
Method in brief: (§3)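 HCT116 cells treated with compound or DMSO for 24 or 48 h, trypsinized, washed twice in PBS and dual-stained with annexin-V and PI. Analysed by flow cytometry: early apoptotic cells scored as annexin-V+/PI−, late apoptotic cells as annexin-V+/PI+.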

HCT-116 [25] = assay: Induction of apoptosis in human HCT116 cells assessed as late apoptotic cells at 0.5 uM after 24 hrs by annexin V/propidium iodide staining-based flow cytometry (reference value: 1.71%); assay type: functional; method in brief: as §3
HCT-116 [26] = assay: Cell cycle arrest in human HCT116 cells assessed as accumulation at S phase at 0.5 uM after 24 hrs by flow cytometry (reference value: 25.66%); assay type: functional
HCT-116 [27] = assay: Induction of apoptosis in human HCT116 cells assessed as late apoptotic cells at 0.2 uM after 24 hrs by annexin V/propidium iodide staining-based flow cytometry (reference value: 1.71%); assay type: functional; method in brief: as §3

CCOc1ccc(-c2nc(N)sc2-c2cc(OC)c(OC)c(OC)c2)cc1
Activity (HepG2 [1]): 0.4% | Activity (Mus musculus): Toxic | Activity (HCT-116 [2]): 29.2% | Activity (HUVEC [3]): Active | inhibition in vivo at 50 mg/kg (SK-OV-3): 72.7% | Activity (HepG2 [4]): 6.51% | Activity (HepG2 [5]): 0.7% | inhibition in vivo at 50 mg/kg (HCT-116 [6]): 55.1% | viability at 0.2 µM (HepG2 [7]): 81.8% | Activity (HCT-116 [8]): 17.1% | Activity (HCT-116 [9]): 9.22% | Activity (HCT-116 [10]): 3.15% | Activity (HCT-116 [11]): 11.45% | IC50 [12]: 0.016 µM | Activity (HepG2 [13]): 50.57% | IC50 (HCT-116 [14]): 0.0084 µM | Activity (HCT-116 [15]): 22% | Activity (HepG2 [16]): 7.43% | Activity (HCT-116 [17]): 7.71% | viability at 0.5 µM (HCT-116 [18]): 74.5% | IC50 [19]: 0.023 µM | Activity (HCT-116 [20]): 4.06% | Ratio IC50 (NCI-H1975): 2.24 | viability at 1 µM (HepG2 [21]): 65.4% | Activity (HepG2 [22]): 25.4% | Activity (HUVEC [23]): Dose-dependent effect | Activity (HCT-116 [24]): 40.2% | Activity (HCT-116 [25]): 10.8% | Activity (HCT-116 [26]): 20.51% | Activity (HCT-116 [27]): 8.08%
